# Assay results taken from ChEMBL document CHEMBL1149173, “Design, synthesis, and biological evaluation of hybrid molecules containing alpha-methylene-gamma-butyrolactones and polypyrrole minor groove binders” (J Med Chem, 2004).
# Key:
# Type in all cases: functional, cell-based
# CCRF-CEM = assay: Inhibitory concentration required to inhibit human T-lymphoblast CEM cells proliferation
# Summary of the method: (§1)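 Human T-lymphocyte cells seeded at 300000–500000 cells/mL and mixed 1:1 with serial compound dilutions. Incubated 3 days at 37 °C, then cell number counted with a Coulter counter. IC50 taken as the concentration giving 50% inhibition of proliferation, as mean ± SE from dose–response curves of at least three independent experiments.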
# FM3A = assay: Inhibitory concentration required to inhibit murine mammary carcinoma FM3A cells proliferation; conditions: Mus musculus
# Summary of the method: (§2)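 Murine cells were suspended at 300000–500000 cells/mL and added 1:1 to wells holding serial dilutions of compound. Cells were counted by Coulter counter after 2 days at 37 °C. IC50 is the concentration inhibiting cell proliferation by 50%, given as mean ± SE from dose–response curves of at least three independent experiments.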
# L1210 = assay: Inhibitory concentration required to inhibit murine leukemia L1210 cells proliferation; conditions: Mus musculus; summary of the method: as §2
# MOLT-4 = assay: Inhibitory concentration required to inhibit human T-lymphoblast Molt4 cells proliferation; summary of the method: as §1
IC50 (CCRF-CEM) [µM],IC50 (L1210) [µM],IC50 (MOLT-4) [µM],Compound,IC50 (FM3A) [µM]
57.9,13,46.9,C=C1CC(COc2cc(C(=O)O)n(C)n2)(c2ccc(Cl)cc2)OC1=O (stereo unspecified),99.2
18.5,14.8,9.4,C=C1CC(COc2cc(C(=O)O)n(C)n2)(c2ccc(-c3ccccc3)cc2)OC1=O (stereo unspecified),42
174,107,189,C=C1CC(COc2cc(C(=O)O)n(C)n2)(c2ccccc2)OC1=O (stereo unspecified),189
402,522,746,C=C1CC(C)(COc2cc(C(=O)O)n(C)n2)OC1=O (stereo unspecified),755
